Assay results published in ChEMBL document CHEMBL1155138, “Identification and characterization of a new metallo-beta-lactamase, IND-5, from a clinical isolate of Chryseobacterium indologenes” (Antimicrob Agents Chemother, 2007).
Active and inactive are the calls of the source. The calls are words filed in the database; no cut-off is given here.

Legend:
[1] = system: Chryseobacterium indologenes; assay: Ratio of Kcat to Km of Chryseobacterium indologenes metallo-beta-lactamase IND-5 expressed in Escherichia coli BL21(DE3) assessed as substrate hydrolysis
Outline: (§1)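 Purified IND-5 came from E. coli BL21(DE3)/pET-IND-5, induced with 1 mM IPTG for 2 h at 20°C. It was purified by Mono Q then Mono P chromatography in buffers with 50 μM ZnSO4. Substrate hydrolysis was measured under initial-rate conditions in 30 mM sodium cacodylate pH 6.5 plus 50 μM ZnSO4. Km and kcat came from Hanes linearization and are means of three measurements.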

[2] = system: Chryseobacterium indologenes; assay: Activity of Chryseobacterium indologenes metallo-beta-lactamase IND-5 expressed in Escherichia coli BL21(DE3) assessed as substrate hydrolysis; outline: as §1
[3] = system: Chryseobacterium indologenes; assay: Ratio of Kcat to Km of Chryseobacterium indologenes metallo-beta-lactamase IND-5 expressed in Escherichia coli BL21(DE3) assessed as substrate hydrolysis relative to control; set-up: scale not given: the % may be the effect or the level left
Escherichia coli [4] = assay: Antimicrobial activity against Escherichia coli HB101 harboring pBC-IND-5 plasmid containing metallo-beta-lactamase IND5 assessed as drug level at which microbial resistance was observed by agar dilution method; format: functional
Escherichia coli [5] = assay: Antimicrobial activity against Escherichia coli HB101 harboring pBC-SK plasmid assessed as drug level at which microbial resistance was observed by agar dilution method; format: functional
[6] = system: Chryseobacterium indologenes; assay: Antimicrobial activity against Chryseobacterium indologenes NF16 isolate assessed as drug level at which microbial resistance was observed by agar dilution method; format: functional
Outline: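 Agar dilution per CLSI guidelines, inoculum 5 × 10^5 CFU per spot; E. coli ATCC 25922 run as quality-control strain.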

[7] = Inhibition of Chryseobacterium indologenes metallo-beta-lactamase IND-5 expressed in Escherichia coli BL21(DE3) using nitrocefin reporter substrate
Outline: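 Purified IND-5 at 0.1 μM was incubated for 15 min at 30°C with increasing concentrations of zinc chelator.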

CC1(C)S[C@@H]2[C@H](NC(=O)C(C(=O)O)c3ccccc3)C(=O)N2[C@H]1C(=O)O (stereo partly specified)
kcat/Km [1]: 53000 M⁻¹ s⁻¹
Km [2]: 320 µM
kcat [2]: 17 s⁻¹
Activity [3]: 6.3%

CC1(C)S[C@@H]2[C@H](NC(=O)Cc3ccccc3)C(=O)N2[C@H]1C(=O)O
kcat/Km [1]: 840000 M⁻¹ s⁻¹
Km [2]: 13 µM
kcat [2]: 10.9 s⁻¹
Activity [3]: 100%

CC1(C)[C@H](C(=O)O)N2C(=O)C[C@H]2S1(=O)=O
kcat/Km [1]: 2500 M⁻¹ s⁻¹
Km [2]: 1300 µM
kcat [2]: 3.3 s⁻¹
Activity [3]: 0.3%

CC1(C)S[C@@H]2[C@H](NC(=O)[C@H](N)c3ccc(O)cc3)C(=O)N2[C@H]1C(=O)O [AMOXICILLIN]
Activity (Escherichia coli [4]): >64 µg/mL
Activity (Escherichia coli [5]): 2 µg/mL
Activity [6]: >64 µg/mL

O=C(Cc1cccs1)N[C@@H]1C(=O)N2C(C(=O)O)=C(/C=C/c3ccc([N+](=O)[O-])cc3[N+](=O)[O-])CS[C@H]12
kcat/Km [1]: 550000 M⁻¹ s⁻¹
Km [2]: 8 µM
kcat [2]: 4.4 s⁻¹
Activity [3]: 65%

C[C@H]1[C@H](NC(=O)/C(=N\OC(C)(C)C(=O)O)c2csc(N)n2)C(=O)N1S(=O)(=O)O [AZTREONAM]
Activity [2]: inactive
Activity [6]: 32 µg/mL

O=C(O)c1cccc(C(=O)O)n1 [DIPICOLINIC ACID]
Ki [7]: 3 µM

CO/N=C(\C(=O)N[C@@H]1C(=O)N2C(C(=O)O)=C(COC(C)=O)CS[C@H]12)c1csc(N)n1 [CEFOTAXIME]
kcat/Km [1]: 31000 M⁻¹ s⁻¹
Km [2]: 49 µM
kcat [2]: 1.53 s⁻¹
Activity [3]: 3.7%
Activity (Escherichia coli [4]): 16 µg/mL
Activity [6]: 32 µg/mL

c1cnc2c(c1)ccc1cccnc12 [PHENANTHROLINE]
Ki [7]: 7.3 µM

O=C(O)CN(CCN(CC(=O)O)CC(=O)O)CC(=O)O [EDETIC ACID]
Ki [7]: 815 µM

CC(C)(O/N=C(\C(=O)N[C@@H]1C(=O)N2C(C(=O)[O-])=C(C[n+]3ccccc3)CS[C@H]12)c1csc(N)n1)C(=O)O [CEFTAZIDIME]
Activity (Escherichia coli [4]): 0.5 µg/mL
Activity (Escherichia coli [5]): <0.5 µg/mL
Activity [6]: 1 µg/mL

C[C@@H](O)[C@H]1C(=O)N2C(C(=O)O)=C(SCCNC=N)C[C@H]12 [IMIPENEM ANHYDROUS]
kcat/Km [1]: 24000 M⁻¹ s⁻¹
Km [2]: 300 µM
kcat [2]: 7.28 s⁻¹
Activity [3]: 2.8%
Activity (Escherichia coli [4]): 1 µg/mL
Activity (Escherichia coli [5]): 0.5 µg/mL
Activity [6]: 32 µg/mL

CCN1CCN(C(=O)N[C@@H](C(=O)N[C@@H]2C(=O)N3[C@@H]2SC(C)(C)[C@@H]3C(=O)O)c2ccccc2)C(=O)C1=O [PIPERACILLIN]
kcat/Km [1]: 39000 M⁻¹ s⁻¹
Km [2]: 375 µM
kcat [2]: 14.6 s⁻¹
Activity [3]: 4.6%
Activity (Escherichia coli [4]): 32 µg/mL
Activity (Escherichia coli [5]): 1 µg/mL
Activity [6]: 16 µg/mL

C[C@]1(Cn2ccnn2)[C@H](C(=O)O)N2C(=O)C[C@H]2S1(=O)=O
Activity [2]: inactive

C[C@@H](O)[C@H]1C(=O)N2C(C(=O)O)=C(S[C@@H]3CN[C@H](C(=O)N(C)C)C3)[C@H](C)[C@H]12 [MEROPENEM]
kcat/Km [1]: 15000 M⁻¹ s⁻¹
Km [2]: 280 µM
kcat [2]: 4.13 s⁻¹
Activity [3]: 1.8%
Activity (Escherichia coli [4]): 1 µg/mL
Activity (Escherichia coli [5]): <0.125 µg/mL
Activity [6]: 16 µg/mL

CC1(C)S[C@@H]2[C@H](NC(=O)[C@H](N)c3ccccc3)C(=O)N2[C@H]1C(=O)O
kcat/Km [1]: 69000 M⁻¹ s⁻¹
Km [2]: 150 µM
kcat [2]: 10.3 s⁻¹
Activity [3]: 8.2%

CO/N=C(\C(=O)N[C@@H]1C(=O)N2C(C(=O)[O-])=C(C[N+]3(C)CCCC3)CS[C@H]12)c1csc(N)n1
Activity [2]: inactive
Activity (Escherichia coli [4]): 0.5 µg/mL
Activity (Escherichia coli [5]): < 0.125 µg/mL
Activity [6]: 0.5 µg/mL

CO[C@@]1(NC(=O)C(C(=O)O)c2ccc(O)cc2)C(=O)N2C(C(=O)O)=C(CSc3nnnn3C)CO[C@@H]21 (stereo partly specified)
Activity [2]: inactive

Cc1nnc(SCC2=C(C(=O)O)N3C(=O)[C@@H](NC(=O)Cn4cnnn4)[C@H]3SC2)s1 [CEFAZOLIN]
kcat/Km [1]: 18000 M⁻¹ s⁻¹
Km [2]: 25 µM
kcat [2]: 0.46 s⁻¹
Activity [3]: 2.1%
Activity (Escherichia coli [4]): 64 µg/mL
Activity (Escherichia coli [5]): 1 µg/mL
Activity [6]: 64 µg/mL
